Measurements from ChEMBL document CHEMBL5620424, “Design, synthesis and evaluation of novel 2-phenyl-3-(1H-pyrazol-4-yl)pyridine positive allosteric modulators for the M4 mAChR” (Eur J Med Chem, 2023).
Activity calls are given as the source filed them. The calls are words filed in the database; no cut-off is given here.

How the values were obtained:
[1] = target: T1, Muscarinic acetylcholine receptor M4 (Homo sapiens) (UniProt P08173); test: Positive allosteric modulation at human M4 mAChR expressed in Flp-In-CHO cells co-expressing CAMYEL biosensor assessed as change in ACh-mediated response incubated for 5 mins by BRET assay; type: cell-based; conditions: filed as positive allosteric modulator
T1 sequence (whole entry): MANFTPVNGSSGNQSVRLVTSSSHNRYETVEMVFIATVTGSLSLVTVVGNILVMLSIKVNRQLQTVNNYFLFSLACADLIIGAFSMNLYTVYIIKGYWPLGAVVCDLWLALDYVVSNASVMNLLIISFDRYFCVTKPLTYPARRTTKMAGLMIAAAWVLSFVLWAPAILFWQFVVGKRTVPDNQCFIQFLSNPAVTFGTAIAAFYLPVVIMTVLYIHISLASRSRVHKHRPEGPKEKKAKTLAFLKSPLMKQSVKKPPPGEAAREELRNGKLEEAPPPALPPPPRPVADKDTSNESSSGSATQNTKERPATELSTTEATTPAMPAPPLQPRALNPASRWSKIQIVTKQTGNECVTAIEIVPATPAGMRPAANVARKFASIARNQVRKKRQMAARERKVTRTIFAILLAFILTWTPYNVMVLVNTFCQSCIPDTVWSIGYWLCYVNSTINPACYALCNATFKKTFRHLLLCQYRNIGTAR
Outline: (§1)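 FlpInCHO cells stably expressing human M4 mAChR, transiently transfected with CAMYEL cAMP BRET biosensor (60 ng/well, PEI), assayed 48 h later in HBSS pH 7.4. Full ACh concentration-response curve alone or with modulator at 1 or 10 μM, co-added with coelenterazine h (5 μM), 5 min, 37 °C. Three-parameter logistic fit; ACh curve values subtracted from ACh+modulator values. Δbaseline and ΔEmax given as % of maximal ACh response without modulator. 4 experiments in duplicate, SEM pooled.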

[2] = target: T1, Muscarinic acetylcholine receptor M4 (Homo sapiens); test: Positive allosteric modulation at human M4 mAChR expressed in Flp-In-CHO cells co-expressing CAMYEL biosensor assessed as change in maximum ACh-mediated response at 10 uM incubated for 5 mins by BRET assay relative to control; type: cell-based; outline: as §1
[3] = target: T1, Muscarinic acetylcholine receptor M4 (Homo sapiens); test: Positive allosteric modulation at human M4 mAChR expressed in Flp-In-CHO cells co-expressing CAMYEL biosensor assessed as efficacy of ACh-mediated cAMP signalling (log tau B) incubated for 5 mins by BRET assay; type: functional, cell-based; conditions: filed as positive allosteric modulator
Outline: (§2)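 CAMYEL-transfected FlpInCHO-hM4 cells (48 h post-transfection) given ACh and modulator concentration ranges in full interaction design, 5 min at 37 °C; BRET read with coelenterazine h. Fit to complete operational model of allosterism and agonism with ACh KA and modulator KB fixed from binding assays. Gives log τB and log αβ. 4–5 experiments in duplicate.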

[4] = target: T1, Muscarinic acetylcholine receptor M4 (Homo sapiens); test: Positive allosteric modulation at human M4 mAChR expressed in Flp-In-CHO cells co-expressing CAMYEL biosensor assessed as ACh-mediated cAMP signalling co-operativity (log alpha beta) incubated for 5 mins by BRET assay; type: functional, cell-based; conditions: filed as positive allosteric modulator; outline: as §2
[5] = Drug concentration in plasma of naive C57BL/6J mouse at 10 mg/kg, ip measured after 20 to 30 mins; type: ADME, organism-based; conditions: in vivo, time 20-30 min
Outline: (§3)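 Male C57Bl/6J mice, naïve, 10–12 weeks old, dosed i.p. at 10 mg/kg in 10% DMSO, 1.1% Tween 80, 21.8 mM Tris. Blood by cardiac puncture under anaesthesia at 20 or 90 min (n = 2–3 per time point). Brain concentration corrected for compound in brain vasculature. Mean nM ± SEM reported; Kp = Cbrain/Cplasma, reported as a range.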

[6] = Drug concentration in plasma of naive C57BL/6J mouse at 10 mg/kg, ip measured after 90 mins; type: ADME, organism-based; outline: as §3
[7] = target: T1, Muscarinic acetylcholine receptor M4 (Homo sapiens); test: Positive allosteric modulation at human M4 mAChR expressed in Flp-In-CHO cells assessed as increase in ERK1/2 phosphorylation at 10 uM incubated for 5 mins […]; type: cell-based; conditions: filed as positive allosteric modulator
Outline: (§4)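 FlpInCHO cells stably expressing human M1–M5 mAChRs, serum-deprived in HBSS 4 h at 37 °C, then ACh (10 nM–10 μM) with or without modulator at 10 μM for 5 min at 37 °C. Cells lysed and frozen overnight. pERK1/2 measured by AlphaScreen SureFire Ultra, as % of response to 10% FBS.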

[8] = target: T2, Muscarinic acetylcholine receptor M5 (Homo sapiens) (UniProt P08912); test: Positive allosteric modulation at human M5 mAChR expressed in Flp-In-CHO cells at 10 uM incubated for 5 mins by […]; type: cell-based; outline: as §4
T2 sequence (whole entry): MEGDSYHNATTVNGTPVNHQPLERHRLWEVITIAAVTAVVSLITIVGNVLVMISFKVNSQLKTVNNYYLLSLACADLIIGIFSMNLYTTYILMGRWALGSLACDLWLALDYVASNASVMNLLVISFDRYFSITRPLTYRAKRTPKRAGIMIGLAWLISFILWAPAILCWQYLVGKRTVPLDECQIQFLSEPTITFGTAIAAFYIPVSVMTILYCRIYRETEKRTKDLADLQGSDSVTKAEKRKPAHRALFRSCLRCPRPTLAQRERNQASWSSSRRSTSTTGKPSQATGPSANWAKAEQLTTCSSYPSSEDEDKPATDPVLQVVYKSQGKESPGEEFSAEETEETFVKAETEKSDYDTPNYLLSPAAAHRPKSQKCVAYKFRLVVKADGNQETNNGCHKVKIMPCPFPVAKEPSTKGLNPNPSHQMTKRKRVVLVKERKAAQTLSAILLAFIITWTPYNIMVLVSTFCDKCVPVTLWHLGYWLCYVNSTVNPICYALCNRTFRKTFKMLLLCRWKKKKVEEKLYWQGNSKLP

[9] = target: T3, Muscarinic acetylcholine receptor M1 (Homo sapiens) (UniProt P11229); test: Positive allosteric modulation at human M1 mAChR expressed in Flp-In-CHO cells at 10 uM incubated for 5 mins by AlphaScreen SureFire Ultra pERK1/2 assay
T3 sequence (whole entry): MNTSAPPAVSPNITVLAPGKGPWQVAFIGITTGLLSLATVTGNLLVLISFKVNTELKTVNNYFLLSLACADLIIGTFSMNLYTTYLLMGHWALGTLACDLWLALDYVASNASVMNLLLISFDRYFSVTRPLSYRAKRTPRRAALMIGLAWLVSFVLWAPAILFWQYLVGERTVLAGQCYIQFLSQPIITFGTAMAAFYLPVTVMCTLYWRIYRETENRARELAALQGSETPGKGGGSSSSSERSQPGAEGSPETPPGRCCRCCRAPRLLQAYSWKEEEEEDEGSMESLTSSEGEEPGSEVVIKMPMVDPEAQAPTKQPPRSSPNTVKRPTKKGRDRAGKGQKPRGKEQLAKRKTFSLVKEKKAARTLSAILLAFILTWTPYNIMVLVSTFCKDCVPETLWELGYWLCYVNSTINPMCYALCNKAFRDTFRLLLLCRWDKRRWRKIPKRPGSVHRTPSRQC

[10] = filed as positive allosteric modulator

Row | deltapEC50 [1] | Emax [2, 10] | log(activity) [3] | log(activity) [4] | concentration [5] | concentration at 1.5 h [6] | Activity [7] | Activity [8] | Activity [9] | Emax [2] | SMILES
1 | 0.76 | 129% | -0.07 | 2.65 | 915 nM | 159 nM | Active | inactive | inactive | – | Cc1ccc(-c2cnn(CC3CCCC3)c2)c(-c2ccc(F)c(F)c2)n1
2 | 1.48 | 44.7% | -0.45 | 2.34 | 2440 nM | 14 nM | Active | inactive | inactive | – | Cc1ccc(-c2cnn(CC3CCCC3)c2)c(-c2ccc3c(c2)C(=O)N(C)C3)n1
3 | 1.27 | – | -1.29 | 1.91 | 2430 nM | 657 nM | Active | inactive | inactive | 5.6% | Cc1ccc(-c2cnn(CC3CCCC3)c2)c(-c2ccc(N)c([N+](=O)[O-])c2)n1
